According to ChEMBL document CHEMBL2086280, “Structure and bioactivity of steroidal saponins isolated from the roots of Chamaelirium luteum (false unicorn)” (J Nat Prod, 2012):
≈ marks a conversion by molar mass, not a printed value.

Tests used:
NFF = assay: Cytotoxicity against human NFF cells after 6 days by SRB assay; assay type: cell-based; conditions: 144 h
Method in brief: (§1)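 Seeded at 3000−5000 cells/well and exposed for 6 days to compounds diluted from 10 mg/mL DMSO stocks. The top final concentration was 50 μg/mL, carrying 0.5% DMSO final. Cells were ethanol-fixed and stained with sulforhodamine, with absorbance read at 540 nm against untreated controls. IC50 was interpolated from plots of percent control absorbance versus dose.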

MCF7 = assay: Cytotoxicity against human MCF7 cells after 6 days by SRB assay; assay type: functional, cell-based; conditions: MCF7, 144 h; method in brief: as §1
MM96L = assay: Cytotoxicity against human MM96L cells after 6 days by SRB assay; assay type: functional, cell-based; conditions: 144 h; method in brief: as §1
HT-29 = assay: Cytotoxicity against human HT-29 cells after 6 days by SRB assay; assay type: functional, cell-based; conditions: HT-29, 144 h; method in brief: as §1
K562 = assay: Cytotoxicity against human K562 cells after 6 days by MTS assay; conditions: K562, 144 h
HeLa = assay: Cytotoxicity against human HeLa cells after 6 days by SRB assay; assay type: functional, cell-based; conditions: 144 h; method in brief: as §1

SMILES | IC50 (NFF) | IC50 (MCF7) | IC50 (MM96L) | IC50 (HT-29) | IC50 (K562) | IC50 (HeLa)
C[C@@H](CO)CC[C@H](O)[C@@H](C)[C@H]1[C@@H](O)C[C@H]2[C@@H]3CC=C4C[C@@H](O)CC[C@]4(C)[C@H]3CC[C@]12C | > 50 µg/mL | > 50 µg/mL | > 50 µg/mL | > 50 µg/mL | > 50 µg/mL | > 50 µg/mL
C[C@@H]1CC[C@@]2(OC1)O[C@H]1C[C@H]3[C@@H]4CC=C5C[C@@H](O)CC[C@]5(C)[C@H]4CC[C@]3(C)[C@H]1[C@@H]2C [DISOGENIN] | > 50 µg/mL | > 50 µg/mL | > 50 µg/mL | > 50 µg/mL | > 50 µg/mL | > 50 µg/mL
CC(C)[C@H](O)[C@H](O)C[C@@H](C)[C@H]1[C@@H](O[C@@H]2O[C@H](CO)[C@@H](O)[C@H](O)[C@H]2O)C[C@H]2[C@@H]3C[C@@H](O)[C@H]4C[C@@H](O[C@@H]5O[C@H](CO[C@@H]6O[C@H](CO)[C@@H](O)[C@H](O)[C@H]6O)[C@@H](O)[C@H](O)[C@H]5O)CC[C@]4(C)[C@H]3CC[C@]12C [CHAMAELIROSIDE E] | > 50 µg/mL | > 50 µg/mL | > 50 µg/mL | > 50 µg/mL | > 50 µg/mL | > 50 µg/mL
CC(C)[C@H](O[C@@H]1O[C@H](C)[C@H](O)[C@H](O)[C@H]1O)[C@H](O)C[C@@H](C)[C@H]1[C@@H](O)C[C@H]2[C@@H]3CC(=O)[C@H]4C[C@@H](O[C@@H]5O[C@H](CO[C@@H]6O[C@H](CO)[C@@H](O)[C@H](O)[C@H]6O)[C@@H](O)[C@H](O)[C@H]5O)CC[C@]4(C)[C@H]3CC[C@]12C | > 50 µg/mL | > 50 µg/mL | > 50 µg/mL | > 50 µg/mL | > 50 µg/mL | > 50 µg/mL
CC(C)[C@H](O)[C@H](O)C[C@@H](C)[C@H]1[C@@H](O)C[C@H]2[C@@H]3C[C@@H](O)[C@H]4C[C@@H](O)CC[C@]4(C)[C@H]3CC[C@]12C | 22 µg/mL (≈ 48.6 µM) | 13 µg/mL (≈ 28.7 µM) | 8.5 µg/mL (≈ 18.8 µM) | 11 µg/mL (≈ 24.3 µM) | 7 µg/mL (≈ 15.5 µM) | 12 µg/mL (≈ 26.5 µM)
CC(=O)OC[C@H](C)CC[C@@H](OC(C)=O)[C@@H](C)[C@H]1[C@@H](OC(C)=O)C[C@H]2[C@@H]3CC=C4C[C@@H](OC(C)=O)CC[C@]4(C)[C@H]3CC[C@]12C | 13 µg/mL (≈ 21.6 µM) | 7.5 µg/mL (≈ 12.4 µM) | 4.5 µg/mL (≈ 7.47 µM) | 6.5 µg/mL (≈ 10.8 µM) | 8.5 µg/mL (≈ 14.1 µM) | 13 µg/mL (≈ 21.6 µM)
CC(C)[C@@H]1OC(C)(C)O[C@@H]1C[C@@H](C)[C@H]1[C@@H](O)C[C@H]2[C@@H]3C[C@@H](O)[C@H]4C[C@@H](O)CC[C@]4(C)[C@H]3CC[C@]12C | 10 µg/mL (≈ 20.3 µM) | 5 µg/mL (≈ 10.1 µM) | 5 µg/mL (≈ 10.1 µM) | 3.5 µg/mL (≈ 7.1 µM) | 8.5 µg/mL (≈ 17.3 µM) | 4.3 µg/mL (≈ 8.73 µM)
C[C@@H](CO)CC[C@@H](O)[C@@H](C)[C@H]1[C@@H](O)C[C@H]2[C@@H]3CC=C4C[C@@H](O)CC[C@]4(C)[C@H]3CC[C@]12C | > 50 µg/mL | > 50 µg/mL | > 50 µg/mL | > 50 µg/mL | > 50 µg/mL | > 50 µg/mL
CC(=O)O[C@H]1CC[C@@]2(C)C(=CC[C@H]3[C@@H]4C[C@H](OC(C)=O)[C@H]([C@H](C)C(=O)CC[C@@H](C)CO)[C@@]4(C)CC[C@@H]32)C1 | 2 µg/mL (≈ 3.87 µM) | 0.8 µg/mL (≈ 1.55 µM) | 1 µg/mL (≈ 1.94 µM) | 0.8 µg/mL (≈ 1.55 µM) | 1.7 µg/mL (≈ 3.29 µM) | 2.8 µg/mL (≈ 5.42 µM)
CC(C)[C@H](O)[C@H](O)C[C@@H](C)[C@H]1[C@@H](O)C[C@H]2[C@@H]3C[C@@H](O)[C@H]4C[C@@H](O[C@@H]5O[C@H](CO[C@@H]6O[C@H](CO)[C@@H](O)[C@H](O)[C@H]6O)[C@@H](O)[C@H](O)[C@H]5O)CC[C@]4(C)[C@H]3CC[C@]12C [CHAMAELIROSIDE A] | > 50 µg/mL | > 50 µg/mL | > 50 µg/mL | > 50 µg/mL | > 50 µg/mL | > 50 µg/mL
CC(C)[C@H](O)[C@H](O)C[C@@H](C)[C@H]1[C@@H](O)C[C@H]2[C@@H]3CC(=O)[C@H]4C[C@@H](O[C@@H]5O[C@H](CO[C@@H]6O[C@H](CO)[C@@H](O)[C@H](O)[C@H]6O)[C@@H](O)[C@H](O)[C@H]5O)CC[C@]4(C)[C@H]3CC[C@]12C | > 50 µg/mL | > 50 µg/mL | > 50 µg/mL | > 50 µg/mL | > 50 µg/mL | > 50 µg/mL
C[C@@H](CO)CC[C@H](O)[C@@H](C)[C@H]1[C@@H](O)C[C@H]2[C@@H]3CC=C4C[C@@H](O)CC[C@]4(C)[C@H]3[C@H](O)C[C@]12C [HELOGENIN] | > 50 µg/mL | > 50 µg/mL | > 50 µg/mL | > 50 µg/mL | > 50 µg/mL | > 50 µg/mL
CC(C)[C@H](O)[C@H](O)C[C@@H](C)[C@H]1[C@@H](O[C@@H]2O[C@H](CO)[C@@H](O)[C@H](O)[C@H]2O)C[C@H]2[C@@H]3CC(=O)[C@H]4C[C@@H](O[C@@H]5O[C@H](CO[C@@H]6O[C@H](CO)[C@@H](O)[C@H](O)[C@H]6O)[C@@H](O)[C@H](O)[C@H]5O)CC[C@]4(C)[C@H]3CC[C@]12C | > 50 µg/mL | > 50 µg/mL | > 50 µg/mL | > 50 µg/mL | > 50 µg/mL | > 50 µg/mL
CC(=O)O[C@@H]1[C@H](O)[C@@H](O)[C@H](O[C@@H](C(C)C)[C@H](O)C[C@@H](C)[C@H]2[C@@H](O)C[C@H]3[C@@H]4C[C@@H](O)[C@H]5C[C@@H](O[C@@H]6O[C@H](CO[C@@H]7O[C@H](CO)[C@@H](O)[C@H](O)[C@H]7O)[C@@H](O)[C@H](O)[C@H]6O)CC[C@]5(C)[C@H]4CC[C@]23C)O[C@@H]1C [CHAMAELIROSIDE C] | > 50 µg/mL | > 50 µg/mL | > 50 µg/mL | > 50 µg/mL | > 50 µg/mL | > 50 µg/mL
CC(C)[C@H](O[C@@H]1O[C@H](C)[C@H](O)[C@H](O)[C@H]1O)[C@H](O)C[C@@H](C)[C@H]1[C@@H](O)C[C@H]2[C@@H]3C[C@@H](O)[C@H]4C[C@@H](O[C@@H]5O[C@H](CO[C@@H]6O[C@H](CO)[C@@H](O)[C@H](O)[C@H]6O)[C@@H](O)[C@H](O)[C@H]5O)CC[C@]4(C)[C@H]3CC[C@]12C [CHAMAELIROSIDE B] | > 50 µg/mL | > 50 µg/mL | > 50 µg/mL | > 50 µg/mL | > 50 µg/mL | > 50 µg/mL
CC(=O)OC[C@H](C)CC[C@H](OC(C)=O)[C@@H](C)[C@H]1[C@@H](OC(C)=O)C[C@H]2[C@@H]3CC=C4C[C@@H](OC(C)=O)CC[C@]4(C)[C@H]3CC[C@]12C | 12 µg/mL (≈ 19.9 µM) | 11 µg/mL (≈ 18.2 µM) | 3.5 µg/mL (≈ 5.81 µM) | 4.5 µg/mL (≈ 7.47 µM) | 4.5 µg/mL (≈ 7.47 µM) | 16 µg/mL (≈ 26.5 µM)
C[C@H](CC[C@H](O)[C@@H](C)[C@H]1[C@@H](O)C[C@H]2[C@@H]3CC=C4C[C@@H](O[C@@H]5O[C@H](CO)[C@@H](O)[C@H](O)[C@H]5O)CC[C@]4(C)[C@H]3[C@H](O)C[C@]12C)CO[C@@H]1O[C@H](CO)[C@@H](O)[C@H](O)[C@H]1O [HELOSIDE A] | > 50 µg/mL | > 50 µg/mL | > 50 µg/mL | > 50 µg/mL | > 50 µg/mL | > 50 µg/mL
CC(C)[C@H](O)[C@H](O)C[C@@H](C)[C@H]1[C@@H](O)C[C@H]2[C@@H]3CC(=O)[C@H]4C[C@@H](O)CC[C@]4(C)[C@H]3CC[C@]12C | 17 µg/mL (≈ 37.7 µM) | 15 µg/mL (≈ 33.3 µM) | 4.5 µg/mL (≈ 9.99 µM) | 13 µg/mL (≈ 28.8 µM) | 5 µg/mL (≈ 11.1 µM) | 15 µg/mL (≈ 33.3 µM)
